The series is described as follows: Toxicity liver stage against HepG2, at 10uM. It counts as cell-based. Also on record: test concentration 10 uM, cell line HepG2-A16-CD81EGFP. The note with it: human, HepG2-A16-CD81EGFP cells; read-out: INHIBITION
The method, boiled down: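 Uninfected HepG2-A16-CD81EGFP cells, 3 × 10^3 per well, 1536-well, plated on prespotted compound at 10 μM final, parasite-free screening media added to match infected plates; puromycin 10 μM positive, DMSO 0.5% negative; run in parallel with 48 h PbLuc assay at 37 °C, 5% CO2; viability by CellTiter-Glo luminescence, normalized to controls.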
Take `Cc1nnsc1C(=O)N1CCCC(c2nccn2Cc2cscn2)C1` (stereo not given): the cytotoxicity at 10 µM amounted to 2.62%.
Turning to `Cc1ncsc1CCC(=O)N1CCCC1c1cccnc1` (stereo not given), the cytotoxicity at 10 µM was 13.4%.
For `O=C1CC(c2cccs2)c2sc(C(=O)O)c(-c3ccccc3)c2N1` (stereo not given) the value was -1.66%.
For `CC(C)N1CC(n2ccnc2-c2nccn2C)CC1=O` (stereo not given) the value was -0.371%; for `CC(C)NC(=O)c1cc2c(c3ccccc3n2C)n1C(=O)N(C)C`, -79.4%; for `C=C(C)COc1ccccc1NC(=O)NC1CCOCC1`, 4.67%.
For `Cc1noc(C)c1CN1CC[C@@H]2O[C@H](COCC3CC3)CC[C@@H]21` the value was 5.65%; for `CC(O)CN1CCN(C(=O)c2cccn2Cc2ccncc2)CC1` (stereo not given), -10.9%; for `CC(C)c1noc(C2CCCN2S(=O)(=O)Cc2ccc(F)cc2)n1` (stereo not given), 3.88%.
Turning to `CN(CCc1ccccn1)CCc1nccs1`, the cytotoxicity at 10 µM worked out at 2.01%.
For `c1cnnc(N2CCCC2CNc2ncnc3c2CCC3)c1` (stereo not given) the value was -0.626%.
In the case of `CC(C)(C)OC(=O)NC1CCCN(Cc2cccc(O)c2)C1` (stereo not given) it was -45.3%; in that of `Cc1csc(CNCC2CCCN(C(=O)OC(C)(C)C)C2)n1` (stereo not given), -6.82%.
For `CC(C)CN1CCN(C(=O)c2[nH]nnc2Nc2ccccc2F)CC1` the value was 18.7%; for `CCCc1cc(=O)[nH]c2nnc(SCC(=O)NC(C)(C)C)n12`, 9.57%.
Take `O=C(N1CCOCC1)N1CCN(CC(O)c2ccc(F)cc2)CC1` (stereo not given): the cytotoxicity at 10 µM was -2.42%.
In the case of `CN1CCN(Cc2cccnc2)C2(CCN(Cc3ccoc3)C2)C1=O` (stereo not given), the cytotoxicity at 10 µM was -2.4%.
Turning to `CC(C)Sc1ncccc1C(=O)NCc1cccc(N(C)C)c1`, the cytotoxicity at 10 µM is -3.42%.
For `Cc1nc(NC(=O)C(C)n2ncc(Br)c2C)sc1C` (stereo not given) the value was 10.3%.
For `CCC(C)N(Cc1cccnc1)C(=O)c1ccc(F)c(O)c1` (stereo not given) the value was 1.87%.
For the compound `CCN(CCn1cccn1)Cc1nc(-c2ccccc2F)oc1C`, the cytotoxicity at 10 µM stood at 1.04%.
For `O=C(NCc1cc(F)cc(Br)c1)C1(O)CCSCC1` the value was 3.6%; for `COc1ccc(NC(=O)Nc2c(O)c3ccccc3oc2=O)cc1`, -9.87%.
For `CCN(CC)CCNC(=O)c1cnc(C(C)(C)C)s1` the value was -8.94%; for `CC(O)CN1CCC(CNCc2cccc(Cl)c2)CC1` (stereo not given), -23.8%; for `Cc1ccccc1S(=O)(=O)NC(=O)C1(c2cccc(Cl)c2)CC1`, 1.97%.
In the case of `CCc1cnc(N)nc1N1CCN(C(C)=O)CC1` it was -51.7%; in that of `Cc1ccc(C2CCCN2S(=O)(=O)N(C)Cc2cnccn2)o1` (stereo not given), 0.78%.
Turning to `CN1CCO[C@H]2CN(S(=O)(=O)c3ccc(C#N)cc3)C[C@H]21`, the cytotoxicity at 10 µM was determined as 7.25%.
`COc1ccc(CNC(=O)Nc2cccnc2N2CCCC2)cc1`: the cytotoxicity at 10 µM is -21.5%.
In the case of `Cc1ccc(N2CCCC(NC(=O)Nc3cnn(C)c3)C2=O)cc1` (stereo not given) it was -44%; in that of `Cc1ccc(CNC(=O)CCN2CCN(c3ccccn3)CC2)n1C`, 19.8%.
In the case of `COc1cc(N2C[C@H]3CN(CCN4CCCC4)C(=O)[C@H]3C2)ncn1` it was 12.7%; in that of `Cn1nc(COc2cncnc2)c2c1CCN(Cc1ccccn1)C2`, 9.67%.
For `CN(Cc1nnc(-c2ccco2)o1)C1CCCN(c2cccnn2)C1` (stereo not given) the value was -7.39%; for `COCCN1CCC(c2nc3cc(C)ccc3[nH]2)CC1`, -0.621%; for `CC(=O)c1cc(CN2C[C@@H](C(=O)O)[C@H](c3cccnc3)C2)cs1`, 4.11%.
For the compound `CCC1=N[C@@]2(CC[C@@H]3CN(Cc4ccc(Cl)cc4)C[C@@H]32)C(=O)N1C`, the cytotoxicity at 10 µM was determined as 1.98%.
For `O=C([C@@H]1CC[C@@H]2[C@@H](CCN2Cc2ccncc2)O1)N1CCCCO1` the value was -3.75%.
For `CNC(=O)CC1CCN(C(=O)NCC2(c3ccccc3F)CC2)CC1` the value was 4.27%.
In the case of `COc1ccc(CNC(=O)Cc2csc(C(C)=O)c2)cc1` it was 4.95%; in that of `COc1cc(N2C[C@@H]3COC[C@]3(COc3ccc(C#N)cn3)C2)ncn1`, 32.2%; in that of `CNS(=O)(=O)c1cccc(C(C)NCc2cccc(O)c2)c1` (stereo not given), 1.14%.
As for `Cc1nc2ccccc2nc1CN1CCc2c(nc(C3CC3)n2C)C1`, the cytotoxicity at 10 µM was 7.97%.
In the case of `N#Cc1cccc(NC2CC(=O)N(Cc3cccc(F)c3)C2)n1` (stereo not given) it was -94.2%.
For `CC(C)=CCN1CCN(C(=O)CSc2ccccn2)[C@H]2CS(=O)(=O)C[C@H]21` the value was 4.97%.
For `CC(C)(C)n1cc(C#N)cc1NC(=O)CCS(=O)(=O)C1CCCC1` the value was -0.935%; for `Cc1cnc(N2CC[C@@]3(O)CCCC[C@H]3C2)nc1-c1ccnn1C`, 0.276%; for `CCCOc1cc(F)ccc1NC(=O)NCc1noc(C)n1`, 7.83%.
`Cc1noc(NC(=O)c2ccc(C#N)cc2)n1`: the cytotoxicity at 10 µM is -5.32%.
For `Cn1nc(CN2CCCCC2)c2c1CN(C(=O)c1ccoc1)C2` the value was 2.83%; for `COCc1nc2cc(NCc3ccncc3)ccc2o1`, -3.3%.
For `COc1cc(-c2nccn2C(C)CCn2cccn2)cc2c1OCO2` (stereo not given) the value was 0.562%.
For `CCn1ncc(C(=O)NCCc2nc(-c3cccnc3)n[nH]2)c1C` the value was 1.94%; for `CNC(=O)C1CCC(NC(=O)c2cc(C3CC3)n(C(C)(C)C)n2)CC1` (stereo not given), 4.74%; for `Cc1cnn(CC2CN(Cc3nc(-c4ccccn4)no3)CCO2)c1` (stereo not given), -22.6%.
In the case of `O=C(c1cc(Cn2cnc3ccccc32)on1)N1CCOCC1`, the cytotoxicity at 10 µM is -2.46%.
Turning to `CN(CCCN1CCCC1)[C@@H]1c2ccccc2C2(CCNCC2)[C@H]1O`, the cytotoxicity at 10 µM was -3.99%.
`CC(CNS(N)(=O)=O)Oc1cccc(Cl)c1` (stereo not given): the cytotoxicity at 10 µM was 2.24%.
For `COc1cc(OC)cc(C2(O)CCN(Cc3ncc(C)o3)CC2)c1` the value was 17%; for `O=C(CN1C(=O)CCC1=O)N1CCOCC1`, 2.48%.
In the case of `O=C(Nc1ccc(CC(=O)N2CCSCC2)cc1)NC1CC1` it was -2.42%; in that of `CN1CCN(S(C)(=O)=O)c2ccc(F)cc21`, -4.12%.
For `COC[C@@]12CCO[C@@H]1CCN(C(=O)CCc1ccccc1Cl)C2` the value was 7.69%; for `c1cncc(CN2CC[C@@H]3[C@@H]2CCN3Cc2ccc3c(c2)OCO3)c1`, -3.04%.
As to `Fc1ccccc1Cc1noc(CN2CCC(C3CCCCC3)C2)n1` (stereo not given), the cytotoxicity at 10 µM came to 0.372%.
For `Cn1cc([C@@H]2CN(S(=O)(=O)c3ccccc3F)C[C@H]2N)c2ccncc21` the value was 6.13%.
For `CC(C)C1CN(c2nccc(N)n2)CCC(=O)N1Cc1ccc(F)cc1` (stereo not given) the value was -5.04%; for `Cc1ccc2nc(C)c(C)c(C(=O)NCCCn3cnnc3)c2c1`, -2.89%; for `O=C(O)CCc1cc2n(n1)CCCN(C(=O)c1cc3ccccc3s1)C2`, 0.45%.
For `COc1cc2cc(C(=O)NCC(=O)O)n(C)c2c(OC)c1OC` the value was -77.3%.
Take `Cc1cnn(CC2CCCCN2CCn2cncn2)c1` (stereo not given): the cytotoxicity at 10 µM was 6.26%.
For `Cc1ccc2snc(C(=O)N3CCN(C(=O)NCCC(C)C)CC3)c2c1` the value was -0.964%; for `Cn1cnc2c1C(C(=O)N1CCCC1)N(S(C)(=O)=O)CC2` (stereo not given), 6.22%.
As to `CCC(C)N1Cc2c(C(=O)N3CCCC3)nn(C)c2C1` (stereo not given), the cytotoxicity at 10 µM was -5.03%.
In the case of `COC(=O)C1CCN(C(=O)CN2CCN(c3cccc(C)c3)CC2)CC1` it was -17.5%; in that of `Cc1ncsc1CNc1cccc(OCCN2CCCC2)c1`, -3.35%.
In the case of `O=C(c1ccco1)N1CCCC(c2cc(C(F)F)n3ncnc3n2)C1` (stereo not given) it was 4.4%; in that of `Cc1ccccc1OC(C(=O)N1CCC2(CC1)CN(C)C(=O)O2)C(C)C` (stereo not given), -52.4%.
With `CC1=Nc2c(c(=O)[nH]n2C(C)C)C(c2ccc3ncccc3c2)S1` (stereo not given), the cytotoxicity at 10 µM is 4.66%.
In the case of `O=C1CO[C@@H]2CN(C3CCOCC3)C[C@H]2N1Cc1cccc(F)c1` it was -77%; in that of `CN(C)[C@@H]1COC[C@@H]2CN(Cc3ccc4c(c3)OCO4)C[C@@H]21`, 2.02%; in that of `Cc1cccc(N2CCN(C(=O)Cc3ccccc3O)C(C)C2)n1` (stereo not given), 13.5%.
As to `COc1ccc(-c2cccc(CC3(C(=O)O)CCOCC3)c2)cc1`, the cytotoxicity at 10 µM was -34.3%.
Take `CCOc1ccc(OCC(O)CN2CCN(S(C)(=O)=O)CC2)cc1` (stereo not given): the cytotoxicity at 10 µM is -36.8%.
Turning to `CC(=O)NCCc1nc(C(C)C)nn1-c1ccncc1C`, the cytotoxicity at 10 µM came out at 3.26%.
In the case of `CCC(CN1CCOCC1)n1cncc1-c1ccc2c(c1)CCCN2C` (stereo not given) it was 8.9%; in that of `CC(C)C(=O)N1CCC(n2nc(-c3ccco3)ccc2=O)CC1`, -2.44%.
In the case of `COc1ncccc1CN1C[C@H]2CCN(C(C)C)C[C@H]2C1` it was 2%; in that of `O=C(CN1CC(n2cccn2)C1)NCCC1=CCCCC1`, -8.25%; in that of `COc1cccc(OCC2CCCN(C3CCN(C(C)=O)CC3)C2)c1` (stereo not given), -18.3%.
In the case of `Cc1ccc(C(=O)N2CCC3(CC2)C(=O)NCCN3C)cc1O` it was -0.081%; in that of `c1ccc2nc(N3CCOC(Cn4cccn4)C3)cnc2c1` (stereo not given), -9.86%.
In the case of `Cc1cc(C)n(CCCn2cncc2-c2ccc3c(c2)CC(C)N3C)n1` (stereo not given), the cytotoxicity at 10 µM was found to be 0.94%.
For `CSCc1cccc(S(=O)(=O)NCCCN2CCOCC2)c1` the value was -8.63%.

Source of the values: ChEMBL document CHEMBL4513216, “Probing the Open Global Health Chemical Diversity Library for Multistage-Active Starting Points for Next-Generation Antimalarials” (ACS Infect Dis, 2020).
